SMILES strings stand for the structures.

The data set in a line: Toxicity liver stage against HepG2, at 10uM. Format: cell-based. The conditions noted are these: human, HepG2-A16-CD81EGFP cells; read-out: INHIBITION
Also noted: test concentration 10 uM, cell line HepG2-A16-CD81EGFP. The method in brief:
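Uninfected HepG2-A16-CD81EGFP cells, 3 × 10^3 per well, 1536-well, plated on prespotted compound at 10 μM final, parasite-free screening media added to match infected plates; puromycin 10 μM positive, DMSO 0.5% negative; run in parallel with 48 h PbLuc assay at 37 °C, 5% CO2; viability by CellTiter-Glo luminescence, normalized to controls.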
For `CS(=O)(=O)NC[C@H]1Cn2c(-c3ccc(Cl)cc3)cnc2CO1`, the cytotoxicity at 10 µM is -3.58%.

Take `CC(=O)Nc1ccccc1Sc1nc(Br)nn1C`: the cytotoxicity at 10 µM is -1.05%. In the case of `CCOC(=O)[C@H]1[C@@H](O)C(=O)N(C)C12CCN(C(=O)C(CC)CC)CC2`, the cytotoxicity at 10 µM was -4.47%.

As to `CCN1CC(O)CN(C(=O)c2cccc(C(F)(F)F)c2)CC1=O` (stereo unspecified), the cytotoxicity at 10 µM was 4.04%. For `COc1cc(OC)cc(-c2noc(C(N)CCSC)n2)c1` (stereo unspecified), the cytotoxicity at 10 µM was -3.18%. Regarding `COCCn1cc(CC(=O)Nc2nc[nH]n2)c2ccccc21`, the cytotoxicity at 10 µM was -0.145%. To `CCOc1ccc(C(=O)Nc2c(C)nc3scc(C)n3c2=O)cc1` belongs -5.58%; to `O=C(c1ccccc1F)N1CC(c2nc(C3CC3)no2)C1`, -0.478%. Under `CN(Cc1ccccc1)CC1CC2(CO1)CN(Cc1cnn(C)c1)C2` (stereo unspecified) stands 9.76%. For the molecule `N#Cc1cccc(N2CCCC3(CN(C(=O)c4ccc[nH]4)CCO3)C2)c1` (stereo unspecified), the cytotoxicity at 10 µM stood at 13.3%. As to `CCC1=N[C@@]2(CC[C@@H]3CN(CC4CC4)C[C@@H]32)C(=O)N1`, the cytotoxicity at 10 µM stood at 4.86%. For the molecule `Cn1cc(C2CC(=O)NC23CCN(C(=O)c2ccc[nH]2)CC3)cn1` (stereo unspecified), the cytotoxicity at 10 µM turned out to be 8.94%. For the molecule `Cc1cc(C(=O)N2CCCC3(CCCN3Cc3cccnc3)C2)[nH]n1` (stereo unspecified), the cytotoxicity at 10 µM was determined as 8.07%. Consider `O=C(NCCN1CCCCC1)c1nc2ccccc2c(=O)[nH]1`, for which the cytotoxicity at 10 µM turned out to be 10.5%. Take `O=C(Cc1ccccc1)N1CCC2(CC(=O)N(c3cccc(F)c3)C2)C1` (stereo unspecified): the cytotoxicity at 10 µM was -0.557%. On to `Cc1cc(CN2CCN(S(C)(=O)=O)CC(C(=O)N(C)C)C2)no1` (stereo unspecified), for which the cytotoxicity at 10 µM is -9.74%. Turning to `CN(C(=O)COc1ccc(F)cc1)[C@@H]1CC[C@@H](n2ccnc2)[C@@H]1O`, the cytotoxicity at 10 µM was -5.28%. As for `CNc1cccc(C2CCCN(C(=O)c3cncs3)C2)n1` (stereo unspecified), the cytotoxicity at 10 µM was -18.3%. On to `CC(=O)N1CCCC(Cc2nccn2C)C1` (stereo unspecified), for which the cytotoxicity at 10 µM was -5.52%. `CO[C@H]1CN(Cc2ccccc2F)C[C@@]12CCCO2`: the cytotoxicity at 10 µM is -8.19%. To `COc1cc(C)ccc1OCC(=O)Nc1ccnc(OCCN(C)C)c1` belongs -5.18%. As to `O=C(Cc1ccc(F)c(F)c1)NC1COc2ccccc2C1=O` (stereo unspecified), the cytotoxicity at 10 µM was determined as 4.61%. Consider `COc1ccc(COCC(O)CSc2ccc(NC(C)=O)cc2)cc1` (stereo unspecified), for which the cytotoxicity at 10 µM was determined as 8.22%. As to `CN1CCOC(CNCc2nc(-c3ccoc3)no2)C1` (stereo unspecified), the cytotoxicity at 10 µM was -5.27%. Regarding `CC(NC(N)=O)C(=O)NCc1cc(Br)ccc1F` (stereo unspecified), the cytotoxicity at 10 µM is -3.02%. For the molecule `COc1ccccc1NCC(=O)NCc1scnc1C`, the cytotoxicity at 10 µM was found to be 5.48%. In the case of `CN(C(=O)c1ccc(Cl)c(S(C)(=O)=O)c1)c1ccccc1`, the cytotoxicity at 10 µM is -1.47%.

In the case of `CCN(CC)C(=O)c1ccc(COc2ccccc2C#N)o1`, the cytotoxicity at 10 µM is 1.96%.

With `CCCc1nnc(NC(=O)NC2CCOc3ccccc32)s1` (stereo unspecified), the cytotoxicity at 10 µM is 3.72%. Under `COc1ccc(NC(=O)N(CCO)Cc2ccsc2)c(OC)c1` stands 12.2%.

`COc1ccc(C(C)NC(=O)NCCc2ccc(C)nc2)c(OC)c1` (stereo unspecified): the cytotoxicity at 10 µM was -1.74%.

On to `CC(=O)N1CCC(NC(=O)Cc2csc(C(C)(C)C)n2)CC1`, for which the cytotoxicity at 10 µM is -8.41%.

Turning to `CC(=O)NCCC(=O)NCc1ccc(Br)cc1Cl`, the cytotoxicity at 10 µM worked out at 0.871%. For `NC(=O)NC(=O)CCSCc1coc(-c2cccc(Cl)c2)n1`, the cytotoxicity at 10 µM is -1.23%.

Regarding `Cc1ccc2c(c1)C(NCc1nccn1Cc1ccccc1)CCCO2` (stereo unspecified), the cytotoxicity at 10 µM was 1.26%. For the molecule `Cc1nc(CNC(C(=O)N2CCOCC2)C(C)C)oc1C` (stereo unspecified), the cytotoxicity at 10 µM was -4.34%. With `O=C(Nc1ccc(=O)n(Cc2ccccc2Cl)c1)C1CC1`, the cytotoxicity at 10 µM was -6.57%. Regarding `Cc1ccc(C(=O)O)cc1NC(=O)C1CC=CC1`, the cytotoxicity at 10 µM is -7.25%.

Turning to `O=C(NCc1ccco1)c1cccc(CN2CCCC2CO)c1` (stereo unspecified), the cytotoxicity at 10 µM is -3.13%. In the case of `CC(Cn1cccn1)NC(=O)NCCN1CCCCCC1=O` (stereo unspecified), the cytotoxicity at 10 µM was 12.3%. `CCC(C)(NCc1nnc(C(C)(C)C)o1)c1nccs1` (stereo unspecified): the cytotoxicity at 10 µM came to 19.2%. Under `CCO[C@@H]1CC[C@H]2[C@H]1OCCN2C(=O)CC1=CCCCC1` stands 2.91%; under `CCN(C(=O)c1nc2c(s1)CCCN2C(C)=O)C(C)C`, -0.802%; under `Cn1cnc(-c2nc(C(=O)NC3CC3)c3ccccn23)c1`, -114%. As to `Cc1nccc([C@H]2C[C@@H]3CCN(Cc4ccco4)C[C@H]3O2)n1`, the cytotoxicity at 10 µM is -1.03%. `O=C(c1ccnnc1)N1C[C@H](OCc2ccccn2)[C@H]2COC[C@H]21`: the cytotoxicity at 10 µM is -7.52%. With `O=C(c1ccccn1)N1CCC2(CC1)COC(COc1cccnc1)C2` (stereo unspecified), the cytotoxicity at 10 µM was -1.98%. With `Cc1cc(NC(C)c2nnn[nH]2)n2nc(C)c(C)c2n1` (stereo unspecified), the cytotoxicity at 10 µM worked out at 9.4%. Turning to `O=C(NC1CCCC1)c1cc(Cn2cnc3ccccc32)on1`, the cytotoxicity at 10 µM amounted to 4.51%.

Take `CN(C)CCN1CC(C(=O)NCc2ccc(C#N)cc2)CC1=O` (stereo unspecified): the cytotoxicity at 10 µM was -6.02%. Consider `CC(C)C1CN(C(=O)c2csc(CN(C)C)n2)CCC(=O)N1CC1CC1` (stereo unspecified), for which the cytotoxicity at 10 µM was -1.74%. With `COc1nccnc1N1CCN(Cc2cccc(C)c2)C(=O)C1`, the cytotoxicity at 10 µM was -0.408%. With `CCCc1nnc(NC2CCN(CCO)CC2)o1`, the cytotoxicity at 10 µM came out at 8.35%. Take `CC1(c2ccccc2)CCCN(Cc2nnc(-c3cccnc3)o2)C1` (stereo unspecified): the cytotoxicity at 10 µM is -6.64%.

Take `Cc1cc(C2CCC2)nc(N(C)Cc2ncccc2C)n1`: the cytotoxicity at 10 µM was -0.392%. In the case of `Clc1cc(N2CCN(C3CCOCC3)CC2)nc2[nH]ccc12`, the cytotoxicity at 10 µM is -3.96%. As to `CCN(Cc1ccccc1)C(=O)CCN1C[C@@H](C(=O)O)[C@H](C2CC2)C1`, the cytotoxicity at 10 µM came to 6.94%. As to `CN(C)c1nc2c(c(NCc3nnc4n3CCCCC4)n1)CCNC2`, the cytotoxicity at 10 µM is -1.37%.

With `NCCO[C@H]1C[C@@H](O)C12CCN(C(=O)CCOc1ccccc1)CC2`, the cytotoxicity at 10 µM was 3.12%. For the molecule `O=C(O)c1cccnc1CN1CCCCC1CCc1cccs1` (stereo unspecified), the cytotoxicity at 10 µM is 5.23%. `Cc1nn(C)c(C)c1C1COCCN1C(=O)CCc1ccccc1` (stereo unspecified): the cytotoxicity at 10 µM was -0.284%. As to `COCCc1noc(CN2CCCC2c2c(C)nn(C)c2Cl)n1` (stereo unspecified), the cytotoxicity at 10 µM is -7.71%. On to `COc1ccc(-n2ccc(C(=O)NCCn3ccnc3)n2)cc1`, for which the cytotoxicity at 10 µM was -7.2%. Take `Cc1nccn1-c1cc(CNC(=O)CCS(=O)(=O)C2CCCC2)ccn1`: the cytotoxicity at 10 µM was -1.71%. Consider `CCc1cnc(CN(C(C)=O)C2CCN(CC3(O)CCCCC3)C2)o1` (stereo unspecified), for which the cytotoxicity at 10 µM worked out at 0.195%.

For `COCCN1CCC(CNC(=O)C2(c3ccccc3)CCOCC2)C1` (stereo unspecified), the cytotoxicity at 10 µM was -5.87%. For `Cc1cnn(CCC(=O)NC2CCc3nc(C)cn3C2)c1` (stereo unspecified), the cytotoxicity at 10 µM is 0.132%.

Take `CC(C#N)CN(C)Cc1nc2c(cnn2C)c(=O)[nH]1` (stereo unspecified): the cytotoxicity at 10 µM is -6.45%. `CCc1nc(CNCC2CCCN2c2cccnn2)cs1` (stereo unspecified): the cytotoxicity at 10 µM is -7.69%. On to `CCc1noc(CN2CCC(C(=O)Nc3cnn(CC)c3)CC2)n1`, for which the cytotoxicity at 10 µM is 3.43%.

Consider `Cc1cnn(CCC(=O)N2CCN(c3ccc(C#N)cn3)CC2)c1`, for which the cytotoxicity at 10 µM is -0.417%. Consider `CCOc1ncccc1NC(=O)NC1CCN(C(C)=O)CC1`, for which the cytotoxicity at 10 µM was -6.47%. On to `Cc1cc(C(=O)N2CCCC(n3cccn3)C2)c(C)n1C1CC1` (stereo unspecified), for which the cytotoxicity at 10 µM is -16.7%. Regarding `CC(C)CCC(=O)NCCc1ccn(-c2ccccc2)n1`, the cytotoxicity at 10 µM is -14.6%.

Turning to `Cc1ccccc1CN1CCN(C(C)c2nc(C3CC3)no2)CC1` (stereo unspecified), the cytotoxicity at 10 µM is -22.2%. Under `CN(Cc1cnn(C)c1)CC1CCCN1c1cccnn1` (stereo unspecified) stands -1.07%; under `Cc1cnn(CC2CCCCN2C(=O)c2ccc3[nH]cnc3c2)c1` (stereo unspecified), -9.75%; under `CC(C)c1nc2n(n1)CC(NCc1nc(-c3ccsc3)no1)CC2` (stereo unspecified), -5.39%. Consider `CCc1nnc2n1CCN(CC(=O)Nc1cc(C)on1)C2`, for which the cytotoxicity at 10 µM was determined as 5.18%. Under `Cc1cc(C(F)(F)F)n2nc(C3CCCN3C3CCSCC3)cc2n1` (stereo unspecified) stands 1.77%; under `COCCO[C@H]1CCN(c2ccc(C)nn2)[C@H]1Cc1cccnc1`, 1.53%; under `COCC(=O)N1CCC2(CC1)CNc1ccc(F)cc12`, 12.2%.

Turning to `N#Cc1cnc2ccccc2c1N1CCN(CCC(=O)O)CC1`, the cytotoxicity at 10 µM is -1.28%. With `CCS(=O)(=O)N1CCOC2(CCCN(c3ccc(C)nn3)C2)C1` (stereo unspecified), the cytotoxicity at 10 µM worked out at 0.253%. As to `CN1CCN(CC2CC2)C(=O)C12CCN(C(=O)c1ccnnc1)CC2`, the cytotoxicity at 10 µM was found to be 8.49%. Regarding `Cc1nc(CNCC2Cn3nncc3CO2)cs1` (stereo unspecified), the cytotoxicity at 10 µM is -93.2%. To `O=C([C@@H]1CC[C@@H]2[C@@H](CCN2c2ccncn2)O1)N1CCCCO1` belongs 3.13%; to `COCc1cncc2c1CCN(C(=O)c1ccc(C#N)cc1)C2`, -106%. To `CCOCC1CN(c2ccncn2)Cc2cnn(CC)c21` (stereo unspecified) belongs 3.04%; to `CN1CC[C@@H]2OC[C@H](C(=O)N(C)Cc3ccccn3)C[C@@H]2C1`, -98%; to `c1ccc(CO[C@@H]2CC[C@H]3[C@H]2OCCN3Cc2ccsc2)nc1`, -4.69%. On to `CC(C)NC(=O)N1CCN(CCn2cccn2)c2ncccc2C1`, for which the cytotoxicity at 10 µM is -100%. As to `Cn1cc(CN2CCn3cnc(COCC4CC4)c3C2)cn1`, the cytotoxicity at 10 µM came to 3.71%. Take `O=C(c1cc(C2CC2)no1)N1C[C@@H]2CC[C@H]1CN(Cc1ccccn1)C2`: the cytotoxicity at 10 µM stood at 2.21%.

As for `CCCn1nccc1NC(=O)CN1CCc2c(nc(C3CC3)n2C)C1`, the cytotoxicity at 10 µM is 3.58%. Under `CCc1cnc(N2C[C@@H]3C[C@H](C(=O)NC4CCC4)[C@H](C2)O3)nc1` stands 5.74%.

Values taken from ChEMBL document CHEMBL4513216, “Probing the Open Global Health Chemical Diversity Library for Multistage-Active Starting Points for Next-Generation Antimalarials” (ACS Infect Dis, 2020).
